# Screening results (PubChem)
# A selection: hits, their analogues and other compounds. The true share with any hit is near 4%.
# DAGLB inhibitor: DAGLB lipase inhibitors, primary screen, biochemical, fluorescence, HTS | HEK293T DAGLB membrane lysate, EnzChek fluorogenic substrate | inhibition, % at 5.17 µM | hit rate 0.059% among 340,000 | AID 504411, 2011; in the data active means inhibition above about 34%;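 further: 0% = enzyme with vehicle and 100% = wells lacking enzyme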
# TAAR1 ag: human TAAR1 agonists, primary screen, Fluo-8 calcium fluorescence, CHO RD-HGA16 cells; Trace amine-associated receptor 1 (Homo sapiens), Q96RJ0; vehicle wells 0%, saturating PEA agonist 100%; activation, % at 3 µM; hit rate 0.99% among 360,000; AID 624467, 2012;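 active means activation above the mean activation of all test compounds in the run plus 3 SD, cut at about 38% in these data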
#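 Signal – calcium-sensitive Fluo-8 signal, excitation 470-495, emission 515-575 nm · System – RD-HGA16 (CHO) cells co-expressing Gα16 and hTAAR1 · Incubation – 17-24 h seeding, 75 min 37 °C dye, 30 min RT · Compound dosing – 3 µM single concentration · Repeats – no replicates (n 1)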
# GPR7 antag: GPR7 receptor antagonists, primary screen, cell-based, fluorescence, single concentration; GPR7-expressing cells, fluorescence antagonist assay; inhibition, % at 4.4 µM; hit rate 1.1% among 290,000; AID 1861, 2009; in the data active means inhibition above about 16%, passing the limit was not always enough;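 further: cells stimulated with the agonist NPW; 0% = agonist with vehicle and 100% = vehicle without agonist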
# Target sequence (P48145 whole entry, looked up): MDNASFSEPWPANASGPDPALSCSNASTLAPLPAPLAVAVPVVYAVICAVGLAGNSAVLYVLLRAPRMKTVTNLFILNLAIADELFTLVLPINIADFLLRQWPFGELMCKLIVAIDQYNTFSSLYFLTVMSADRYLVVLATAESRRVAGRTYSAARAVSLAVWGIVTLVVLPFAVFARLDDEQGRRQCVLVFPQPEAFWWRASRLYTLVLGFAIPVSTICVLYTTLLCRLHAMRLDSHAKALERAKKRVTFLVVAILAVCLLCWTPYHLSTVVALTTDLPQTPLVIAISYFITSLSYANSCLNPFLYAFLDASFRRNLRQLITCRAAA
# MPTP inh: mitochondrial permeability transition pore inhibitors, primary screen, biochemical, isolated mouse mitochondria, absorbance. inhibition, % at 10 µM. AID 602449, 2012. Ca2+ swelling absorbance, 30 min. hit rate 1.4% among 360,000;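 active means inhibition of 50% or more, scaled per plate between neutral and stimulator controls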;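 further: 0% = DMSO wells given calcium and 100% = 1 mM EGTA wells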
# TAAR1 antagonist: human TAAR1 antagonists, primary screen, Fluo-8 calcium fluorescence, CHO RD-HGA16 cells | Trace amine-associated receptor 1 (Homo sapiens), Q96RJ0 | antagonist | inhibition, % at 3 µM | hit rate 1.5% among 360,000;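 active means inhibition above a per-plate cutoff, the mean inhibition of test compounds on that plate plus 3 SD, cut at about 49% in these data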;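 further: 0% = DMSO plus EC80 beta-PEA response and 100% = DMSO alone without agonist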
#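 Assay system: CHO-derived RD-HGA16 cells stably expressing human TAAR1 plus Gα16. Timing: 140 s kinetic read after compound, 140 s after agonist. Technique: kinetic Fluo-8 calcium fluorescence measurement. Measure: % inhibition of agonist calcium response.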
# An asterisk follows results filed as active; · = no result given.
SMILES,DAGLB inhibitor,TAAR1 ag,GPR7 antag,MPTP inh,TAAR1 antagonist
COc1ccc(-c2cc(C(=O)N(C)Cc3nc4ccccc4c(=O)[nH]3)c3ccccc3n2)cc1OC,2.5,11.3,·,-0.5,59.0*
CN(C)S(=O)(=O)c1ccc(C(=O)OCC(=O)c2ccc(OC(F)F)cc2OC(F)F)cc1,-8.4,4.4,18.4*,-0.5,11.8
CN(c1ccccc1)c1cc(Br)nc(Br)c1,-10.2,-3.2,·,2.5,-2.3
CCOc1ccc(CCNC(=O)Cn2ncn3nc(-c4ccc(OC)cc4)cc3c2=O)cc1,2.4,6.0,-9.7,0.0,-23.9
CC(=O)c1ccc(NC(=O)N2CCc3ccccc3C2)cc1,-1.0,14.3,3.1,-0.6,20.9
COc1ccc(C2C(C(=O)c3ccccc3)N3c4ccccc4C=CC3C2[N+](=O)[O-])cc1 (centres undefined),-5.7,42.7*,-7.5,1.7,19.2
CCN1C(=O)c2cccc3c(S(=O)(=O)NCc4cccnc4)ccc1c23,0.7,3.0,-6.5,-4.3,-5.6
CCOC(=O)C1=C(C)NC(C)=C(C(=O)OCCNC(=O)c2cccnc2)C1c1cccc([N+](=O)[O-])c1 (centres undefined),-0.6,·,-4.5,0.3,·
COc1ccc(C(=O)CSc2nnc(CN3CCCCC3)n2-c2ccc(Cl)cc2)cc1OC,-0.5,43.7*,16.9,0.2,6.7
O=C(COc1ccccc1)Nc1nc(-c2ccc(S(=O)(=O)N3CCOCC3)cc2)cs1,-6.3,20.3,12.7,-2.0,55.4*
O=C(Nc1ccc2c(c1)OCO2)Nc1ccc(Br)cn1,-3.0,12.6,-6.0,1.0,11.1
Cc1ccc(S(=O)(=O)N2CCOCC2)cc1NC(=O)COC(=O)CCC(=O)c1cccs1,1.3,2.0,18.8*,-1.4,-10.9
Cc1ccccc1CCNC(=O)CCn1ccc2cc(S(=O)(=O)N3CCCC3)ccc21,0.9,43.9*,0.4,-2.8,-3.5
Cc1nc2sc(C(c3ccco3)N3CCN(c4ccccc4F)CC3)c(O)n2n1 (centres undefined),2.4,19.6,3.7,0.0,-1.8
C=C1[C@@H](CCO)N(S(=O)C(C)(C)C)C[C@@H]1C (some centres undefined),·,-0.1,·,·,0.6
O=C(CN1CCOCC1)Nc1nc(-c2ccc3c(c2)CCN3S(=O)(=O)c2ccccc2)cs1,-1.0,20.3,3.6,-2.4,53.4*
COc1ccc(-c2csc(NC(=O)CCS(=O)(=O)c3ccccc3)n2)c(OC)c1,2.5,11.6,-11.3,10.1,54.6*
CCCCc1c(-c2ccccc2OC)ncn1Cc1cccc(F)c1,·,1.1,·,·,-13.9
CC(C)CNC(=O)COC(=O)c1c2c(nc3ccccc13)/C(=C\c1cccs1)CC2,-6.5,0.1,·,0.1,50.1*
Cc1snc(S(=O)(=O)/C(C#N)=N\Nc2ccccc2)c1C#N,1.4,16.7,-15.4,-19.5,2.4
COc1ccccc1N(C)S(=O)(=O)c1ccc(C(=O)NCC2CCCCC2)cc1,-7.2,11.9,·,-0.2,53.2*
CSc1nc2ccc(NC(=O)NC(=O)c3c(F)cccc3F)cc2s1,0.6,0.4,18.9*,7.3,25.8
COc1ccc(N(CC(=O)Nc2ccc3c(c2)OCO3)S(=O)(=O)c2ccccc2)c(OC)c1,-2.8,12.8,-7.0,-0.1,56.2*
C[C@H](O)[C@@H]1C(=O)N2CCc3c([nH]c4c(-c5ccccc5)cccc34)[C@@H]2C[C@@H]1N(C)C(=S)NCCc1ccccc1,·,19.3,·,·,-13.7
CC(=O)N1CCN(c2ccc(N3CCN(C(C)=O)[C@@H](C)C3)c(C)c2)[C@H](C)C1,·,4.6,·,·,-15.3
SMILES,DAGLB inhibitor,TAAR1 ag,GPR7 antag,MPTP inh,TAAR1 antagonist
CC1=C(C(=O)N(C(C)C)C(C)C)CC(CC(=O)NC(c2ccccc2)c2ccccc2)C(=O)N1CCC1=CCCCC1 (centres undefined),·,-2.0,·,0.2,-13.6
CCCCC(=O)N(C)c1c(C)nc2ccc(C(=O)N(C)Cc3ccco3)cn12,·,1.7,·,1.5,-32.4
Nc1ccc2nc3c(=O)n(C4CCCCC4)c(=O)[nH]c3nc2c1,-102.2,88.0*,4.8,0.5,33.4
Oc1ccc(-c2csc(-c3cccnc3)n2)cc1O,0.1,1.1,13.5,3.5,-16.9
Cc1noc(C)c1CSCC(=O)Nc1ccccc1N1CCCCC1,-9.6,·,·,-0.5,·
Nc1c(N(CCC2=CCCCC2)C(=O)Cc2ccccc2F)c(=O)[nH]c(=O)n1Cc1ccccc1,13.1,15.2,·,-1.0,18.0
Cc1ccc(NC(=O)/C(C#N)=C/c2cn(CC(=O)NCc3ccco3)c3ccccc23)cc1C,27.6,1.2,1.8,4.0,-13.6
